GPR7 antag – antagonists of human GPR7 (neuropeptides B/W receptor 1); AID 1861; 290,000 compounds, 1.1% hits; P48145; GPR7-expressing cells, fluorescence antagonist assay; inhibition, % at 4.4 µM; in the data active means inhibition above about 16%, passing the limit was not always enough;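 further: cells stimulated with the agonist NPW; 0% = agonist with vehicle and 100% = vehicle without agonist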
Target sequence (P48145 whole entry, looked up): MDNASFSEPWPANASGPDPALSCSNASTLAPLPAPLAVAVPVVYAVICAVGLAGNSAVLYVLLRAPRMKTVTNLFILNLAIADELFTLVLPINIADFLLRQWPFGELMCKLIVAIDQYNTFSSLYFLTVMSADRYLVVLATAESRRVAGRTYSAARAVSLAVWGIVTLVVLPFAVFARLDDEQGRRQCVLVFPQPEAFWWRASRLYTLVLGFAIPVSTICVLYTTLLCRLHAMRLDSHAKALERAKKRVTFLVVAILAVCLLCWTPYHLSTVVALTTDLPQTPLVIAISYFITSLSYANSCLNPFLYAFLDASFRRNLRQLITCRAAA
DNA FID counter-1 – fluorescent intercalator displacement, NS3 helicase counter-screen | DNA fluorescent intercalator displacement, fluorescence | inhibition, % at 7.9 µM | 290,000 compounds, 0.17% hits | AID 1845;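 further: 0% = vehicle and 100% = reference compound; higher means more ethidium bromide displaced from hairpin DNA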
EBNA-1 inh – blocks EBNA-1 binding to DNA; EBNA-1 DNA binding, fluorescence polarization; inhibition, % at 14.8 µM; 300,000 compounds, 0.34% hits; in the data active means inhibition above about 28%
ZTA counter – ZTA (EBV) inhibition in EBNA-1 counter-screen. ZTA-DNA binding, fluorescence polarization. inhibition, % at 11 µM. 320,000 compounds, 0.15% hits; in the data active means inhibition above about 33%
Target sequence (P03206 whole entry, looked up): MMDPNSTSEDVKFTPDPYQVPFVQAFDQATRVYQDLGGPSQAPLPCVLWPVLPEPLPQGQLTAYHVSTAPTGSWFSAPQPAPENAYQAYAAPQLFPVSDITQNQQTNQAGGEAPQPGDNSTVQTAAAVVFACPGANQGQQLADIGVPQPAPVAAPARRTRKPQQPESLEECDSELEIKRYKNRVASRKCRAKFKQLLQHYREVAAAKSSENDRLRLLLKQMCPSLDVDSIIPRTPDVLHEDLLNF
NS3 helicase inh – HCV NS3 helicase inhibition; NS3 helicase DNA unwinding, Cy5 molecular beacon fluorescence; inhibition, % at 10.9 µM; 290,000 compounds, 0.56% hits; AID 1800;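 active means inhibition above the mean of all tested compounds plus 3 SD, set per campaign, cut at about 35% in these data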;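 further: 0% = DMSO wells and 100% = thioflavine S control wells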
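test system = hepatitis C virus NS3 helicase domain fragment enzyme | reagent = annealed dual-labelled DNA beacon duplex, ATP-started | times = 1 h at 25 °C | detection = Cy5 fluorescence, 0 and 60 min reads | read-out basis = percent inhibition from t60/t0 fluorescence ratio | control set = DMSO and thioflavine S | replication = one well per compound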
NS3 helicase cf – HCV NS3 helicase inhibition, confirmation assay; shares compounds with NS3 helicase inh; inhibition, % at 10.9 µM; NS3 helicase DNA unwinding, Cy5 molecular beacon fluorescence; 1,600 compounds, 31% hits;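 active means inhibition above the mean of all tested compounds plus 3 SD, cutoff set per campaign, cut at about 36% in these data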
DNA FID counter-2 – displaces DNA intercalator in HCV helicase counter-screen | shares compounds with NS3 helicase inh | DNA fluorescent intercalator displacement, fluorescence | inhibition, % at 7.9 µM | 1,600 compounds, 4% hits;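 further: 0% = vehicle and 100% = reference compound; higher means more displacement of ethidium bromide from the DNA hairpin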
FID counter DR – counter-screen for HCV NS3 helicase inhibitors: DNA intercalator displacement dose response. shares compounds with NS3 helicase inh. fluorescent intercalator displacement from DNA, fluorescence. IC50, µM. 120 tested, under 10 active; call rule not given here
* = called active by the depositor. An excerpt weighted towards active compounds, which were near 2% of everything screened. Unless noted, no stated cut-off is given here; in the data, active means inhibition above about 37%; inactive means the rest.

Results for O=C1/C(=C\c2cc(Br)cc(Br)c2O)SC(=S)N1Cc1ccccc1 ?
GPR7 antag: 4; DNA FID counter-1: -1; EBNA-1 inh: -10; ZTA counter: -9; NS3 helicase inh: 57*; NS3 helicase cf: 75*; DNA FID counter-2: 29

How did CC(=O)C1=C(O)C(=O)N(c2cc(C(C)(C)C)on2)C1c1ccc(Br)cc1 (stereo unspecified) do in these assays?
GPR7 antag: 2; DNA FID counter-1: -29; EBNA-1 inh: -5; ZTA counter: 4; NS3 helicase inh: 38*; NS3 helicase cf: 68*; DNA FID counter-2: -12

What do the screens show for `CCOc1ccc(N(CC(=O)NCc2ccccc2Cl)S(=O)(=O)c2c(C)noc2C)cc1`?
GPR7 antag: 9; DNA FID counter-1: -37; EBNA-1 inh: -2; ZTA counter: 9; NS3 helicase inh: 40*; NS3 helicase cf: -7; DNA FID counter-2: -25

How did Nc1c(C(=O)NC2CCCC2)sc2nc(-c3cccs3)ccc12 do in these assays?
GPR7 antag: 2; DNA FID counter-1: -20; EBNA-1 inh: -12; ZTA counter: 0; NS3 helicase inh: 56*; NS3 helicase cf: -16; DNA FID counter-2: 6

What do the screens show for `O=C1CCCC2=C1C(c1ccco1)Nc1ccc3ccccc3c12` (stereo unspecified)?
GPR7 antag: -9; DNA FID counter-1: -6; EBNA-1 inh: 1; ZTA counter: 12; NS3 helicase inh: 41*; NS3 helicase cf: 36; DNA FID counter-2: -6

How did Cn1cccc1Cc1nnc(SCC(=O)Nc2cccc(F)c2)n1CCc1ccccc1 do in these assays?
GPR7 antag: 2; DNA FID counter-1: -53; EBNA-1 inh: 5; ZTA counter: 10; NS3 helicase inh: 42*; NS3 helicase cf: -6; DNA FID counter-2: -27

How did Cc1ccc(S(=O)(=O)/N=C2/NC(=O)/C(=C/c3ccc(Br)o3)S2)cc1 do in these assays?
GPR7 antag: -4; DNA FID counter-1: -11; EBNA-1 inh: 7; ZTA counter: -4; NS3 helicase inh: 26

How did Cc1cccc(N(Cc2ccccc2)C(=O)CSC(C)C(=O)Nc2cc(C)on2)c1 (stereo unspecified) do in these assays?
EBNA-1 inh: -7; ZTA counter: -8

How did COc1ccc(-n2c(Cc3cccn3C)nnc2SCC(=O)NCc2ccccc2Cl)cc1 do in these assays?
GPR7 antag: -10; DNA FID counter-1: -42; EBNA-1 inh: 5; ZTA counter: 3; NS3 helicase inh: 47*; NS3 helicase cf: -12; DNA FID counter-2: -28

What do the screens show for `COc1ccc(-n2nnnc2SCC(=O)c2cccc(OC)c2)cc1`?
GPR7 antag: -6; DNA FID counter-1: -12; EBNA-1 inh: 11; ZTA counter: 14; NS3 helicase inh: 7

How did O=C(C1CCCN(Cc2ccc([N+](=O)[O-])cc2)C1)N1CCCCC1 (stereo unspecified) do in these assays?
GPR7 antag: -1; DNA FID counter-1: 0; EBNA-1 inh: 12; ZTA counter: 5; NS3 helicase inh: -8

What do the screens show for `COc1cc(/C=C2\C(=N)N3N=C(C)SC3=NC2=O)cc(OC)c1OCCOc1ccccc1C`?
GPR7 antag: 9; DNA FID counter-1: -25; EBNA-1 inh: -12; ZTA counter: -5; NS3 helicase inh: 45*; NS3 helicase cf: 17; DNA FID counter-2: -11

What do the screens show for `Cc1ccccc1OCCC(=O)OCC(=O)NC1CCS(=O)(=O)C1` (stereo unspecified)?
EBNA-1 inh: -1; ZTA counter: 9

How did CNC(=O)C1CC(=O)N(c2ccc(F)c(Cl)c2)C1 (stereo unspecified) do in these assays?
GPR7 antag: -13; DNA FID counter-1: 3; EBNA-1 inh: 7; ZTA counter: 9; NS3 helicase inh: -3

What do the screens show for `CC1CCN(CCCNC(=O)CN2C(=O)CSc3ccc(S(=O)(=O)N4CCOCC4)cc32)CC1`?
GPR7 antag: -7; DNA FID counter-1: -3; EBNA-1 inh: -13; ZTA counter: -10; NS3 helicase inh: 9

Results for CCOc1cc(/C=C2\SC(=Nc3ccc(CC)cc3)NC2=O)ccc1OCC(=O)O ?
GPR7 antag: 14; DNA FID counter-1: 0; EBNA-1 inh: 5; ZTA counter: 19; NS3 helicase inh: 46*; NS3 helicase cf: 69*; DNA FID counter-2: 7

Results for CC(=O)C1=C(O)C(=O)N(c2ccc(O)cc2)C1c1ccc(Cl)cc1 (stereo unspecified) ?
GPR7 antag: -8; DNA FID counter-1: 1; EBNA-1 inh: 2; ZTA counter: -3; NS3 helicase inh: 8

Results for COc1ccc(CCNC(=O)C2CC(=O)N(C3CCCCC3)C2)cc1OC (stereo unspecified) ?
GPR7 antag: -20; DNA FID counter-1: -30; EBNA-1 inh: -8; ZTA counter: -11; NS3 helicase inh: 96*; NS3 helicase cf: 0; DNA FID counter-2: -1

Results for COc1ccc(N=C2SCC(c3ccc(C)cc3)=NN2CCO)cc1 ?
GPR7 antag: 17; DNA FID counter-1: -30; EBNA-1 inh: -5; ZTA counter: 14; NS3 helicase inh: 1

How did COc1cc(NC(=O)COC(=O)c2ccccc2SCC(=O)N2CCCC2)cc(OC)c1 do in these assays?
EBNA-1 inh: 1; ZTA counter: -14

Results for Cc1c2ccccc2nc2c(F)c(NCCO)c(F)c(F)c12 ?
GPR7 antag: 6; DNA FID counter-1: -14; EBNA-1 inh: 1; ZTA counter: 0; NS3 helicase inh: 39*; NS3 helicase cf: -16; DNA FID counter-2: 8

Results for COc1ccccc1-c1cc(C(=O)N2CCc3ccccc3C2)c2ccccc2n1 ?
GPR7 antag: -2; DNA FID counter-1: -22; EBNA-1 inh: -11; ZTA counter: 1; NS3 helicase inh: 37*; NS3 helicase cf: -17; DNA FID counter-2: -41

What do the screens show for `Cc1ccc(C)c(N2CCN(S(=O)(=O)c3ccc4c(c3)CC(C)N4C(=O)C3CC3)CC2)c1` (stereo unspecified)?
GPR7 antag: -1; DNA FID counter-1: -6; EBNA-1 inh: 10; ZTA counter: 6; NS3 helicase inh: -8

How did C/C(=N\NC(=O)c1cc(-c2ccc(C)s2)[nH]n1)c1ccncc1 do in these assays?
GPR7 antag: 16; DNA FID counter-1: -17; EBNA-1 inh: -6; ZTA counter: -8; NS3 helicase inh: 1

What do the screens show for `O=C(O)CN1C(=O)/C(=C\c2cc(Br)ccc2OCc2ccc([N+](=O)[O-])cc2)SC1=S`?
GPR7 antag: 8; DNA FID counter-1: 23; EBNA-1 inh: 2; ZTA counter: 17; NS3 helicase inh: 56*; NS3 helicase cf: 66*; DNA FID counter-2: 56*

How did O=C(Nc1cccc(Br)c1)c1ccc2c(c1)SC1=NS(=O)(=O)CCN12 do in these assays?
ZTA counter: 6

How did Nc1ccc(Sc2cc(Cl)nc(N)n2)cc1 do in these assays?
GPR7 antag: -15; DNA FID counter-1: 3; EBNA-1 inh: -4; ZTA counter: 1; NS3 helicase inh: 2

What do the screens show for `CN(C)CCN(C(=O)c1ccc(S(=O)(=O)N2CCCC2)cc1)c1nc2ccc(Br)cc2s1`?
GPR7 antag: 1; DNA FID counter-1: 14; EBNA-1 inh: 5; ZTA counter: 5; NS3 helicase inh: -6
